NPY Y1 blocker: NPY-Y1 receptor antagonists, primary screen, cell-based. Neuropeptide Y receptor type 1 (Homo sapiens), P25929. HEK293-CNG Y1 cells, membrane potential fluorescence; NPY at EC95, then isoproterenol. inhibition, % at 3.6 µM. 200,000 compounds, 1% hits. AID 1040, 2008;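 active means inhibition above the campaign mean inhibition of all tested compounds plus 3 SD, cut at about 20% in these data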;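 further: 0% = DMSO wells given NPY plus isoproterenol and 100% = isoproterenol alone without NPY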
Target sequence (P25929 whole entry, looked up): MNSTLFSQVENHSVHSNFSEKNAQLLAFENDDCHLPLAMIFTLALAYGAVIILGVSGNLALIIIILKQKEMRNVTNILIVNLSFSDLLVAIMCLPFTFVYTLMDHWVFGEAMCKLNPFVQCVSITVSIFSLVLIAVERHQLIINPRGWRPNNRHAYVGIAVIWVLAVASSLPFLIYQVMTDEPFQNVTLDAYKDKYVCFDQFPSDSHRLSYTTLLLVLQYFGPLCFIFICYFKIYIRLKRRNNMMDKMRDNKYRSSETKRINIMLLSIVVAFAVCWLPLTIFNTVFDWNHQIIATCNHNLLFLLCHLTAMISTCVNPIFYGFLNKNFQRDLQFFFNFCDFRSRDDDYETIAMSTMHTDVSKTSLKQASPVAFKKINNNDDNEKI
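Benchmarks – high control isoproterenol alone, low control NPY with isoproterenol · Material – HEK293 Y1/CNG channel cell line · Times – dye 3 h, compound 60 min room temperature, stimulation 45 min · Probe or stimulus – NPY (25 nM), isoproterenol (1 µM), Ro 20-1724 (25 µM) · Evaluation – % inhibition of NPY effect · Signal – fluorescence, membrane potential probe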
TbHK1 inh: Trypanosoma brucei hexokinase 1 inhibitors, primary screen, biochemical, G6PDH-coupled NADH absorbance, MLSCN library | hexokinase 1 [Trypanosoma brucei] | recombinant TbHK1, G6PDH-coupled NADH A340 | inhibition, % at 10 µM | 220,000 compounds, 0.11% hits;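 active means inhibition of 50% or more in the single-dose primary screen; inactive means inhibition below 50%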
NPY Y2 blocker: NPY-Y2 receptor antagonists, primary screen, cell-based. inhibition, % at 2.7 µM. Neuropeptide Y receptor type 2 (Homo sapiens), P49146. AID 793, 2007. NPY-Y2 expressing cells, antagonist mode. 140,000 compounds, 0.99% hits; in the data active means inhibition above about 17%;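 further: 0% = vehicle with agonist challenge and 100% = reference antagonist with challenge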
NPY1 pot ag: NPY-Y1 receptor potentiators or agonists, primary screen, cell-based; Neuropeptide Y receptor type 1 (Homo sapiens), P25929; NPY-Y1 expressing cells, potentiator/agonist activation; activation, % at 3.6 µM; 220,000 compounds, 0.37% hits; in the data active means activation above about 33%, passing the limit was not always enough;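 further: cells stimulated with NPY at EC10 then isoproterenol at EC100; 0% = low agonist plus stimulus and 100% = saturating agonist plus stimulus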
Calpain2 inh: inhibitors of pig calpain II, primary screen, biochemical, fluorogenic peptide substrate, 1536-well. AID 1236, 2008. inhibition, % at 16 µM. purified calpain II, 30 min. 220,000 compounds, 0.37% hits;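 active means inhibition above about 50%, limit read from the data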
NPY-Y2 PAM-ag: NPY-Y2 potentiators or agonists, primary screen, cell-based; cells expressing NPY-Y2, potentiator/agonist read-out; activation, % at 3.6 µM; 220,000 compounds, 0.45% hits; AID 1359, 2008; in the data active means activation above about 27%;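 further: cells stimulated with NPY near EC25 plus isoproterenol at EC100; 0% = vehicle plus submaximal agonist and 100% = vehicle plus saturating agonist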
Numbers without * were called inactive; ! = repeats disagree. A selection: hits, their analogues and other compounds. The true share with any hit is near 2.3%.

What do the screens show for `Cc1ccc(C)c(OCC(O)CN2CCCCC2C)c1` (configuration not stated)?
NPY Y1 blocker: -10.4; TbHK1 inh: -0.4; NPY Y2 blocker: 2.0; NPY1 pot ag: 101.0*; Calpain2 inh: 35.7; NPY-Y2 PAM-ag: 79.5*

What do the screens show for `Cc1cc(C)c(S(=O)(=O)Nc2ccc3c(c2)CCC3)c(C)c1`?
NPY Y1 blocker: 10.5; TbHK1 inh: 33.9; NPY Y2 blocker: 4.9; NPY1 pot ag: 6.5; Calpain2 inh: 50.7*; NPY-Y2 PAM-ag: -17.0

What do the screens show for `CCCC1(C(=O)OCC)NC(c2ccco2)C2C(=O)N(C)C(=O)C21` (configuration not stated)?
NPY Y1 blocker: -2.2; TbHK1 inh: 2.1; NPY1 pot ag: 8.8; Calpain2 inh: -5.0; NPY-Y2 PAM-ag: 7.1

Results for Cc1ccc(C)c(NC(=O)CN(C)C(=O)c2nn(C)c(=O)c3ccccc23)c1 ?
NPY Y1 blocker: -1.9; TbHK1 inh: -3.1; NPY1 pot ag: -20.3; Calpain2 inh: -4.5; NPY-Y2 PAM-ag: -4.6

How did On1onc2c3cc(-c4ccccc4)nc3ccc21 do in these assays?
NPY Y1 blocker: -7.6; TbHK1 inh: -3.0; NPY Y2 blocker: -2.6; NPY1 pot ag: 30.5; Calpain2 inh: 82.5*; NPY-Y2 PAM-ag: 18.9

What do the screens show for `COc1ccc(/C(N)=N/OC(=O)Cc2ccccc2[N+](=O)[O-])cc1`?
NPY Y1 blocker: 2.7; TbHK1 inh: -0.5; NPY Y2 blocker: 2.4; NPY1 pot ag: -2.1; Calpain2 inh: 56.7*; NPY-Y2 PAM-ag: -10.7

How did O=C(CSc1nc2ccccc2c(=O)n1-c1ccccc1)N1CCc2ccccc21 do in these assays?
NPY Y1 blocker: 8.4; TbHK1 inh: 16.9; NPY Y2 blocker: 6.5; NPY1 pot ag: -9.5; Calpain2 inh: 68.2*; NPY-Y2 PAM-ag: -9.3

How did CCN(CC)c1ccc(C(=O)N/N=C(\C)c2ccc(O)cc2)cc1 do in these assays?
NPY Y1 blocker: -2.4; TbHK1 inh: -2.1; NPY Y2 blocker: 2.2; NPY1 pot ag: -1.5; Calpain2 inh: 13.5; NPY-Y2 PAM-ag: -7.1

What do the screens show for `COc1cccc2cc(-c3nc(-c4cccs4)cs3)c(=O)oc12`?
NPY Y1 blocker: 0.5; TbHK1 inh: 1.5; NPY Y2 blocker: -1.9; NPY1 pot ag: -29.3; Calpain2 inh: inactive; NPY-Y2 PAM-ag: -19.6

How did Cn1c(NNC(=O)C(c2ccccc2)c2ccccc2)cc(=O)n(C)c1=O do in these assays?
NPY Y1 blocker: -9.0; TbHK1 inh: 3.9; NPY1 pot ag: 14.7; Calpain2 inh: 22.0; NPY-Y2 PAM-ag: -5.8

How did O=[N+]([O-])c1ccc(NCc2ccccc2)nc1 do in these assays?
NPY Y1 blocker: 0.0; TbHK1 inh: -21.2; NPY Y2 blocker: 0.5; NPY1 pot ag: -23.8; Calpain2 inh: 52.0*; NPY-Y2 PAM-ag: -6.8

How did CC1CCN(C2=C(NS(=O)(=O)c3ccccc3)C(=O)c3ccccc3C2=O)CC1 do in these assays?
TbHK1 inh: -12.6; NPY1 pot ag: 95.4*; Calpain2 inh: -0.7; NPY-Y2 PAM-ag: 77.5*

How did COc1cccc2sc(Nc3nc(-c4ccncc4)cs3)nc12 do in these assays?
NPY Y1 blocker: -13.9; TbHK1 inh: -18.3; NPY1 pot ag: 40.4*; Calpain2 inh: -29.8; NPY-Y2 PAM-ag: 35.2*

What do the screens show for `COc1ccc(-n2c(CNc3ccc(C)cc3)nnc2SCC(=O)Nc2nc(-c3ccccc3)cs2)cc1`?
NPY Y1 blocker: 1.9; TbHK1 inh: 9.6; NPY Y2 blocker: 2.3; NPY1 pot ag: -1.2; Calpain2 inh: 68.5*; NPY-Y2 PAM-ag: 1.1

Results for c1ccc(CN2c3ccccc3-c3nc4ccccc4n3C2c2ccccn2)cc1 (configuration not stated) ?
NPY Y1 blocker: 37.5*; TbHK1 inh: -6.3; NPY Y2 blocker: 19.3*; NPY1 pot ag: -17.4; Calpain2 inh: -473.7; NPY-Y2 PAM-ag: -9.5

What do the screens show for `O=C(NC1CCCC1)C(c1ccccc1)N(Cc1ccc2c(c1)OCO2)C(=O)Cc1cccs1` (configuration not stated)?
NPY Y1 blocker: 23.0*; TbHK1 inh: -5.5; NPY Y2 blocker: 21.2*; NPY1 pot ag: -34.4; Calpain2 inh: 18.2; NPY-Y2 PAM-ag: -7.6

Results for N#Cc1ccccc1Sc1ccccc1C(=O)OCc1nnc(-c2ccccc2)o1 ?
NPY Y1 blocker: 8.2; TbHK1 inh: 58.1*; NPY Y2 blocker: 6.3; NPY1 pot ag: -20.2; Calpain2 inh: 17.3; NPY-Y2 PAM-ag: -5.2

How did CC(C)NCC(O)COc1ccc2c(c1)CCC2 (configuration not stated) do in these assays?
NPY Y1 blocker: -12.3; TbHK1 inh: 0.4; NPY Y2 blocker: 3.3; NPY1 pot ag: 104.6*; Calpain2 inh: -1.8; NPY-Y2 PAM-ag: 96.0*

What do the screens show for `CCCNC(=O)c1nn2cc(Br)cnc2c1Br`?
NPY Y1 blocker: 2.2; TbHK1 inh: -3.9; NPY1 pot ag: -2.2; Calpain2 inh: -23.4; NPY-Y2 PAM-ag: 1.7

What do the screens show for `Cc1cc(C)n(-c2nc(SCCN(C)C)c3c4c(sc3n2)CCCC4)n1`?
NPY Y1 blocker: 92.2*; TbHK1 inh: 5.4; NPY Y2 blocker: 101.0*; NPY1 pot ag: -180.7; Calpain2 inh: -89.1; NPY-Y2 PAM-ag: -52.6

What do the screens show for `COc1ccccc1NNC(=O)c1cccnc1Oc1ccccc1`?
TbHK1 inh: -3.7; NPY1 pot ag: -7.8; Calpain2 inh: 26.4; NPY-Y2 PAM-ag: -12.5

Results for COc1ccc(COC(=O)Nc2cc3c(C(F)(F)F)nn(C)c3s2)cc1 ?
NPY Y1 blocker: 1.8; TbHK1 inh: -1.2; NPY Y2 blocker: 1.5; NPY1 pot ag: -17.9; Calpain2 inh: 61.6*; NPY-Y2 PAM-ag: -16.6

What do the screens show for `C=CCN1C(=O)C(O)(CC(=O)c2ccco2)c2cc(Br)ccc21` (configuration not stated)?
NPY Y1 blocker: -1.7; TbHK1 inh: -1.2; NPY1 pot ag: 2.4; Calpain2 inh: 8.6; NPY-Y2 PAM-ag: -0.6

Results for COc1ccc(C2C(C(=O)NCCCN3CCOCC3)c3ccccc3C(=O)N2c2ccc(OC)cc2)cc1 (configuration not stated) ?
NPY Y1 blocker: -2.0; TbHK1 inh: -3.4; NPY1 pot ag: 6.7; Calpain2 inh: 2.8; NPY-Y2 PAM-ag: 1.2

What do the screens show for `O=C(CCc1nnc(CCCc2ccccc2)o1)NCCCC1CCCC1`?
NPY Y1 blocker: 5.6; TbHK1 inh: 4.5; NPY1 pot ag: -19.5; Calpain2 inh: 33.7; NPY-Y2 PAM-ag: -12.2

Assay outcomes (PubChem)
